Measurements reported in ChEMBL document CHEMBL1121375, “Synthesis and structure-function studies of melanocyte stimulating hormone analogues modified in the 2 and 4(7) positions: comparison of activities on frog skin melanophores and melanoma adenylate cyclase” (1980).
Square brackets hold non-standard residues; d marks the D form. Peptide text beside a SMILES is read from it. Nle = CCCC[C@H](N)C(=O)O

Tests used:
Mus musculus = organism: Mus musculus; assay: Relative potency using melanoma adenylate cyclase bioassay system from S-91 melanoma tumors grown in DBA/2J mice; assay type: functional
Summary of the method: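 Particulate membrane fraction from S-91 melanoma tumors; 100 μg membrane protein starts the reaction. Medium: 1 mM [α-³²P]ATP, 5 mM MgCl₂, 1 mM cAMP, 0.5 mM IBMX, 1 mM DTT, 20 mM creatine phosphate, 100 U/mL creatine phosphokinase, 10 μM GTP, 30 mM Tris-HCl pH 7.5. 10 min at 30 °C; [³²P]cAMP isolated and counted. Potency from half-maximal response relative to α-MSH.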

[1] = tested on: Melanocortin receptor (Rana berlandieri); assay: Relative potency using frog skin bioassay system

Compound	Potency (Mus musculus)	Potency [1]
H-DEGPYKMEHFRWGSPPKD-OH	2.2	0.55
CCCC[C@H](NC(=O)[C@H](CO)NC(=O)[C@H](Cc1ccccc1)NC(=O)[C@H](CO)NC(C)=O)C(=O)N[C@@H](CCC(=O)O)C(=O)N[C@@H](Cc1c[nH]cn1)C(=O)N[C@@H](Cc1ccccc1)C(=O)N[C@@H](CCCN=C(N)N)C(=O)N[C@@H](Cc1c[nH]c2ccccc12)C(=O)NCC(=O)N[C@@H](CCCCN)C(=O)N1CCC[C@H]1C(=O)N[C@H](C(N)=O)C(C)C	0.9	0.82
CCCC[C@H](NC(=O)[C@H](CCCCN)NC(=O)[C@H](Cc1ccc(O)cc1)NC(=O)[C@@H]1CCCN1C(=O)CNC(=O)[C@H](CCC(=O)O)NC(=O)[C@@H](N)CC(=O)O)C(=O)N[C@@H](CCC(=O)O)C(=O)N[C@@H](Cc1c[nH]cn1)C(=O)N[C@@H](Cc1ccccc1)C(=O)N[C@@H](CCCN=C(N)N)C(=O)N[C@@H](Cc1c[nH]c2ccccc12)C(=O)NCC(=O)N[C@@H](CO)C(=O)N1CCC[C@H]1C(=O)N1CCC[C@H]1C(=O)N[C@@H](CCCCN)C(=O)N[C@@H](CC(=O)O)C(=O)O (H-DEGPYK[Nle]EHFRWGSPPKD-OH)	4.2	5.2
